Laboratory results from ChEMBL document CHEMBL3862013 (Bioorg Med Chem, 2016).

Key:
[1] = tested on: Human immunodeficiency virus 1; assay: Antiviral activity against ENV pseudotyped HIV1 subtype D QD435.100M.ENV.B5; type: functional; settings: Human immunodeficiency virus 1, subtype D QD435.100M.ENV.B5
[2] = Inhibition of HIV1 HXB2 Env-mediated cell-cell fusion using MAGI-CCR5 as target cells and HL2/3 as effector cells preincubated with target cells for 1 hr followed by effector cells addition measured after 24 hrs by beta-galactosidase reporter gene assay; settings: Human immunodeficiency virus 1, HXB2
[3] = tested on: Human immunodeficiency virus 1; assay: Antiviral activity against ENV pseudotyped HIV1 subtype A/D QA790.204I.ENV.C8; type: functional; settings: Human immunodeficiency virus 1, subtype A/D QA790.204I.ENV.C8
[4] = tested on: Human immunodeficiency virus 1; assay: Antiviral activity against ENV pseudotyped HIV1 subtype C ZM233M.PB6; type: functional; settings: Human immunodeficiency virus 1, subtype C ZM233M.PB6
[5] = tested on: Human immunodeficiency virus 1; assay: Antiviral activity against ENV pseudotyped HIV1 subtype A/D QA790.204I.ENV.E2; type: functional; settings: Human immunodeficiency virus 1, subtype A/D QA790.204I.ENV.E2
[6] = tested on: Human immunodeficiency virus 1; assay: Inhibition of CD4-dependent CXCR4-tropic HIV1 3B cell to cell transmission using Ghost X4/R5 cells as target cells and H9 as effector cells assessed as p24 release incubated for 4 hrs by sandwich ELISA method; type: functional; settings: Human immunodeficiency virus 1, 3B
[7] = Cytotoxicity against human TZM-bl cells after 3 days by XTT assay; type: toxicity, cell-based; settings: 72 h
Summary of the method: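 Graded compound concentrations added to an equal volume of TZM-bl cells (10^5/ml) and incubated 3 days. XTT added, then formazan read at 450 nm after 4 h. CC50 derived from percent cytotoxicity; mean ± SD.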

[8] = tested on: Human immunodeficiency virus 1; assay: Antiviral activity against HIV1 3B assessed as inhibition of multi-cycle viral infection in human MT2 cells by measuring p24 production preincubated for 30 mins followed by addition of cells measured after 4 days by sandwich ELISA; type: functional, cell-based
Summary of the method: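 Overnight at 37 °C, then supernatant replaced with fresh medium. Day 4 post-infection, supernatants mixed with equal volume 5% Triton X-100 and p24 measured by sandwich ELISA. IC50 derived from percent inhibition of p24 production; mean ± SD.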

[9] = tested on: Vesicular stomatitis virus; assay: Antiviral activity against G-glycoprotein expressing VSV; type: functional
[10] = tested on: Human immunodeficiency virus 1; assay: Antiviral activity against ENV pseudotyped HIV1 PRHPA4259 clone 7; type: functional; settings: Human immunodeficiency virus 1, PRHPA4259 clone 7
[11] = Cytotoxicity against human MT2 cells after 4 days by XTT assay; type: toxicity, cell-based; settings: mt2, 96 h
Summary of the method: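 Run in parallel with the antiviral assay. Graded compound added to an equal volume of MT-2 cells (10^5 cells/ml) and incubated 4 days. XTT added, and soluble formazan read at 450 nm after 4 hours.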

[12] = tested on: Human immunodeficiency virus 1; assay: Antiviral activity against ENV pseudotyped HIV1 subtype A/E AA058; type: functional; settings: Human immunodeficiency virus 1, subtype A/E AA058
[13] = tested on: Human immunodeficiency virus 1; assay: Antiviral activity against X4 tropic HIV1 HXB2 assessed as inhibition of single cycle viral infection in human TZM-bl cells preincubated for 30 mins followed by addition of cells measured after 3 days by luciferase reporter gene assay; type: functional, cell-based
[14] = tested on: Human immunodeficiency virus 1; assay: Inhibition of CD4-dependent CCR5-tropic HIV1 ADA cell to cell transmission using Ghost X4/R5 cells as target cells and MOLT4 as effector cells assessed as p24 release incubated for 4 hrs by sandwich ELISA method; type: functional, cell-based; settings: Human immunodeficiency virus 1, ADA, MOLT-4, 4 h
[15] = Human immunodeficiency virus 1, 3B, MT2
[16] = Human immunodeficiency virus 1, HXB2, TZM-bl

Structure (SMILES) | CC50 [7] [µM] | IC50 [8, 15] [µM] | CC50 [11] [µM] | IC50 [13, 16] [µM] | further results
Cc1nc([C@H](NC(=O)c2ccc(-c3ccc(Cl)cc3)[nH]2)[C@@H]2CCCCN2)sc1CO | 23.6 | 0.85 | 24.8 |  | IC50 [1]: 1.6 µM; IC50 [2]: 8.9 µM; IC50 [3]: 1.5 µM; IC50 [4]: 1.7 µM; IC50 [5]: 0.71 µM; IC50 [6]: 8.8 µM; IC50 [9]: 7.1 µM; IC50 [10]: 1.4 µM; IC50 [12]: 4.4 µM
Cc1ccc(-c2ccc(C(=O)N[C@H](CN)c3nc(C)c(CO)s3)[nH]2)cc1F | 26.2 | 0.65 | 24.3 | 1.1 | 
Cc1ccc(-c2ccc(C(=O)N[C@H](c3nc(C)c(CCO)s3)[C@@H]3CCCCN3)[nH]2)cc1F | 28.8 | 6.1 | 29.7 | 10.6 | 
Cc1nc([C@@H](NC(=O)c2ccc(-c3ccc(Cl)c(F)c3)[nH]2)[C@@H]2CCCCN2)sc1CCO | 16.1 | 3.4 | 16.9 | 7.5 | 
Cc1nc([C@H](NC(=O)c2ccc(-c3ccc(Cl)c(F)c3)[nH]2)[C@@H]2CCCCN2)sc1CCCO | 8.2 | 4.5 | 12.6 | 5.1 | 
Cc1ccc(-c2ccc(C(=O)N[C@@H](c3nc(C)c(CO)s3)[C@@H]3CCCCN3)[nH]2)cc1F | 19.2 | 1.6 | 28.2 | 3.8 | 
Cc1nc([C@@H](NC(=O)c2ccc(-c3ccc(Cl)cc3)[nH]2)[C@@H]2CCCCN2)sc1CCO | 17.3 | 2 | 26.8 | 8.9 | 
Cc1nc([C@@H](NC(=O)c2ccc(-c3ccc(Cl)c(F)c3)[nH]2)[C@H]2CCCCN2)sc1CO | 15.2 | 1.6 | 17.2 | 3 | 
Cc1ccc(-c2ccc(C(=O)N[C@@H](c3nc(C)c(CCCO)s3)[C@@H]3CCCCN3)[nH]2)cc1F | 17 | 7.4 | 20.6 | 7.9 | 
Cc1nc([C@@H](CN)NC(=O)c2ccc(-c3ccc(Cl)c(F)c3)[nH]2)sc1CO | 26 |  | 22.7 |  | 
Cc1nc([C@H](NC(=O)c2ccc(-c3ccc(Cl)cc3)[nH]2)[C@@H]2CCCCN2)sc1CCCO | 13.7 | 5.8 | 19 | 7.6 | 
Cc1nc([C@@H](CN)NC(=O)c2ccc(-c3ccc(Cl)cc3)[nH]2)sc1CO | 34.1 |  | 28.2 |  | 
Cc1nc([C@H](CN)NC(=O)c2ccc(-c3ccc(Cl)cc3)[nH]2)sc1CO | 33.6 |  | 25.8 |  | IC50 [2]: 11.9 µM; IC50 [14]: 30 µM
Cc1nc([C@H](CN)NC(=O)c2ccc(-c3ccc(Cl)c(F)c3)[nH]2)sc1CO | 40.5 |  | 30.5 |  | IC50 [2]: 15.2 µM
Cc1ccc(-c2ccc(C(=O)N[C@@H](CN)c3nc(C)c(CO)s3)[nH]2)cc1F | 35 | 0.91 | 31.6 | 1.7 | 
Cc1ccc(-c2ccc(C(=O)N[C@@H](c3nc(C)c(CCO)s3)[C@@H]3CCCCN3)[nH]2)cc1F | 15.3 | 3 | 21.2 | 6.3 | 
Cc1nc([C@H](NC(=O)c2ccc(-c3ccc(Cl)c(F)c3)[nH]2)[C@@H]2CCCCN2)sc1CCO | 15.1 | 2.9 | 16.8 | 8 | 
Cc1ccc(-c2ccc(C(=O)N[C@H](c3nc(C)c(CO)s3)[C@@H]3CCCCN3)[nH]2)cc1F | 18 | 3 | 16.1 | 2.7 | 
Cc1nc([C@H](NC(=O)c2ccc(-c3ccc(Cl)c(F)c3)[nH]2)[C@H]2CCCCN2)sc1CO | 17.4 | 2.6 | 26 | 3.2 | 
Cc1nc([C@H](NC(=O)c2ccc(-c3ccc(Cl)cc3)[nH]2)[C@@H]2CCCCN2)sc1CCO | 15.4 | 4.6 | 21 | 5.7 | 
Cc1nc(C(NC(=O)c2ccc(-c3ccc(Cl)cc3)[nH]2)C2CCCCN2)[nH]c1CO (stereo in doubt; 35A) | 30 | 10.2 |  | 14.1 | CC50 ([11]; 96 h): 36.6 µM
Cc1nc(C(NC(=O)c2ccc(-c3ccc(Cl)cc3)[nH]2)C2CCCCN2)[nH]c1CO (stereo in doubt; 35B) | 33.8 |  |  |  | IC50 ([8]; mt2): 18 µM; CC50 ([11]; 96 h): 45.2 µM; IC50 ([13]; tzm-bl): 15.8 µM
Cc1nc(C(NC(=O)c2ccc(-c3ccc(Cl)c(F)c3)[nH]2)C2CCCCN2)[nH]c1CO (stereo in doubt; 36A) | 26.7 |  |  | 8.8 | IC50 ([8]; mt2): 10.6 µM; CC50 ([11]; 96 h): 31.1 µM
Cc1nc(C(NC(=O)c2ccc(-c3ccc(Cl)c(F)c3)[nH]2)C2CCCCN2)[nH]c1CO (stereo in doubt; 36B) | 30.7 |  |  |  | IC50 ([8]; mt2): 22.8 µM; CC50 ([11]; 96 h): 36.4 µM; IC50 ([13]; tzm-bl): 16 µM
Cc1ccc(-c2ccc(C(=O)NC(c3nc(C)c(CO)[nH]3)C3CCCCN3)[nH]2)cc1F (stereo in doubt; 37A) | 33.3 | 12.9 |  | 9.4 | CC50 ([11]; 96 h): 28.4 µM
Cc1ccc(-c2ccc(C(=O)NC(c3nc(C)c(CO)[nH]3)C3CCCCN3)[nH]2)cc1F (stereo in doubt; 37B) | 34.5 |  |  |  | IC50 ([8]; mt2): 22.3 µM; CC50 ([11]; 96 h): 37.1 µM; IC50 ([13]; tzm-bl): 16.9 µM
